According to ChEMBL document CHEMBL1154358, “Xanalteric acids I and II and related phenolic compounds from an endophytic Alternaria sp. isolated from the mangrove plant Sonneratia alba” (J Nat Prod, 2009):
In brackets after ≈: the same amount, converted by molar mass. Activity calls are given as the source filed them.

Assays:
[1] = Cytotoxicity against mouse L5178Y cells assessed as cell viability at 10 ug/ml after 24 hrs by MTT assay; type: cell-based; settings: read-out: Activity
Summary of the method: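 Mouse lymphoma L5178Y cells; viability read by MTT tetrazolium microculture assay. Run as three independent experiments, each in triplicate. Medium with 0.1% (v/v) EtOH served as the negative control in every experiment.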

Staphylococcus aureus = test: Antibacterial activity against methicillin-resistant Staphylococcus aureus by broth dilution method; type: functional
Summary of the method: (§1)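 Dilution assay following EUCAST criteria against multidrug-resistant bacterial or fungal strains. Compounds were tested from 250 down to 0.48 μg/mL. MIC was taken as the lowest concentration at which bacterial or fungal growth was inhibited.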

Escherichia coli = test: Antibacterial activity against multidrug-resistant Escherichia coli by broth dilution method; type: functional, organism-based; summary of the method: as §1
Klebsiella pneumoniae = test: Antibacterial activity against multidrug-resistant Klebsiella pneumoniae by broth dilution method; type: functional, organism-based; summary of the method: as §1
Pseudomonas aeruginosa = test: Antibacterial activity against multidrug-resistant Pseudomonas aeruginosa by broth dilution method; type: functional, organism-based; summary of the method: as §1
Acinetobacter baumannii = test: Antibacterial activity against multidrug-resistant Acinetobacter baumannii by broth dilution method; type: functional, organism-based
Pichia kudriavzevii = test: Antifungal activity against multidrug-resistant Candida krusei by broth dilution method; type: functional, organism-based; summary of the method: as §1
Aspergillus fumigatus = test: Antifungal activity against multidrug-resistant Aspergillus fumigatus by broth dilution method; type: functional, organism-based; summary of the method: as §1
Streptococcus pneumoniae = test: Antibacterial activity against multidrug-resistant Streptococcus pneumoniae by broth dilution method; type: functional; summary of the method: as §1
Enterococcus faecium = test: Antibacterial activity against multidrug-resistant Enterococcus faecium by broth dilution method; type: functional; summary of the method: as §1
Enterobacter cloacae = test: Antibacterial activity against multidrug-resistant Enterobacter cloacae by broth dilution method; type: functional; summary of the method: as §1
Aspergillus ficuum = test: Antifungal activity against multidrug-resistant Aspergillus ficuum by broth dilution method; type: functional
Candida albicans = test: Antifungal activity against multidrug-resistant Candida albicans by broth dilution method; type: functional; summary of the method: as §1

Compound | Activity (Escherichia coli) | Activity (Klebsiella pneumoniae) | Activity (Pseudomonas aeruginosa) | Activity (Acinetobacter baumannii) | Activity (Pichia kudriavzevii) | Activity (Aspergillus fumigatus) | Activity (Staphylococcus aureus) | Activity (Streptococcus pneumoniae) | Activity (Enterococcus faecium) | Activity (Enterobacter cloacae) | Activity (Aspergillus ficuum) | Activity (Candida albicans) | also measured
O=C1C=Cc2c3c4c(c(O)ccc4c4ccc(O)c1c24)OC(O)(C(=O)O)C3 (centres undefined) [XANALTERIC ACID II] | inactive | inactive | inactive | inactive | inactive | inactive | – | – | – | – | – | – | viability at 24 h, 10 ug/ml [1]: 87.5%; MIC (Staphylococcus aureus): 250 µg/mL (≈ 686 µM)
O=C1C[C@@H](O)[C@H]2c3c(ccc(O)c31)-c1ccc(O)c3c1[C@]2(O)C=CC3=O | inactive | inactive | inactive | inactive | inactive | inactive | inactive | inactive | inactive | inactive | inactive | inactive | –
COc1cc(O)c(C(=O)O)c(-c2cc(O)c(O)cc2C)c1 [ALTENUSIN] | inactive | inactive | inactive | inactive | inactive | inactive | – | – | – | – | – | – | MIC (Staphylococcus aureus): 31.2 µg/mL (≈ 108 µM); MIC (Streptococcus pneumoniae): 31.2 µg/mL (≈ 108 µM); MIC (Enterococcus faecium): 62.5 µg/mL (≈ 215 µM); MIC (Enterobacter cloacae): 125 µg/mL (≈ 431 µM); MIC (Aspergillus ficuum): 62.5 µg/mL; MIC (Candida albicans): 125 µg/mL (≈ 431 µM)
COc1c(CC(C)O)c2c3c(CC(C)O)c(C(=O)O)oc4c(O)cc5c(c6c(cc(O)c(c1=O)c62)OCO5)c43 (centres undefined) | inactive | inactive | inactive | inactive | inactive | inactive | inactive | inactive | inactive | inactive | inactive | inactive | –
COc1cc(O)c2c(c1)C1C[C@H](O)[C@@H](O)C[C@@]1(C)OC2=O (some centres undefined) | inactive | inactive | inactive | inactive | inactive | inactive | inactive | inactive | inactive | inactive | inactive | inactive | –
COc1c(CC(C)O)c2c3c(CC(C)O)c(OC)c(=O)c4c(O)cc5c(c6c(cc(O)c(c1=O)c62)OCO5)c43 (centres undefined) | inactive | inactive | inactive | inactive | inactive | inactive | inactive | inactive | inactive | inactive | inactive | inactive | –
COc1cc(O)c2c(=O)oc3cc(O)cc(C)c3c2c1 | inactive | inactive | inactive | inactive | inactive | inactive | inactive | inactive | inactive | inactive | inactive | inactive | –
COc1cc(O)c(C(=O)O)c(-c2c(C)cc(C(=O)O)oc2=O)c1 [ALTERNARIAN ACID] | inactive | inactive | inactive | inactive | inactive | inactive | inactive | inactive | inactive | inactive | inactive | inactive | viability at 24 h, 10 ug/ml [1]: 99.2%
O=C1C[C@H](O)[C@@H]2c3c(ccc(O)c31)-c1ccc(O)c3c1[C@@]2(O)CCC3=O | inactive | inactive | inactive | inactive | inactive | inactive | inactive | inactive | inactive | inactive | inactive | inactive | –
O=C1C=Cc2c3c4c(c(O)ccc4c4ccc(O)c1c24)OC(C(=O)O)C3O (centres undefined) [XANALTERIC ACID I] | inactive | inactive | inactive | inactive | inactive | inactive | – | – | – | – | – | – | viability at 24 h, 10 ug/ml [1]: 45%; MIC (Staphylococcus aureus): 125 µg/mL (≈ 343 µM)
Cc1cc(O)cc2oc(=O)c3c(O)cc(O)cc3c12 | – | – | – | – | – | – | inactive | inactive | inactive | inactive | inactive | inactive | MIC (Escherichia coli): inactive; MIC (Klebsiella pneumoniae): inactive; MIC (Pseudomonas aeruginosa): inactive; MIC (Acinetobacter baumannii): inactive; MIC (Pichia kudriavzevii): inactive; MIC (Aspergillus fumigatus): inactive
O=C1C[C@@H](O)[C@@H]2c3ccc(O)c4c3[C@@H](c3ccc(O)c1c32)[C@H](O)CC4=O | inactive | inactive | inactive | inactive | inactive | inactive | inactive | inactive | inactive | inactive | inactive | inactive | –
COc1cc(O)c2c(c1)C1=C[C@H](O)[C@@H](O)C[C@]1(C)OC2=O | inactive | inactive | inactive | inactive | inactive | inactive | inactive | inactive | inactive | inactive | inactive | inactive | –
